The values below come from ChEMBL document CHEMBL2157873, “Development and characterization of endocannabinoid hydrolases FAAH and MAGL inhibitors bearing a benzotriazol-1-yl carboxamide scaffold” (Bioorg Med Chem, 2012).

pIC50: −log10 of the molar value.

For one test, the species on record is Homo sapiens. As to the kind of experiment: Selectivity ratio of IC50 for human recombinant FAAH to IC50 for human MAGL. In short, it runs like this: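 Selectivity calculated as IC50 for human FAAH divided by IC50 for human MAGL. Both IC50 values from radiometric hydrolysis assays: [3H]-AEA with MBP-fused FAAH and [3H]-2-OG with pure MAGL. Each assay had 30 min inhibitor preincubation. Means of three independent experiments in duplicate.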

The target in a further test is T1, Monoglyceride lipase (Homo sapiens, UniProt Q99685).
T1 sequence (Q99685 whole entry): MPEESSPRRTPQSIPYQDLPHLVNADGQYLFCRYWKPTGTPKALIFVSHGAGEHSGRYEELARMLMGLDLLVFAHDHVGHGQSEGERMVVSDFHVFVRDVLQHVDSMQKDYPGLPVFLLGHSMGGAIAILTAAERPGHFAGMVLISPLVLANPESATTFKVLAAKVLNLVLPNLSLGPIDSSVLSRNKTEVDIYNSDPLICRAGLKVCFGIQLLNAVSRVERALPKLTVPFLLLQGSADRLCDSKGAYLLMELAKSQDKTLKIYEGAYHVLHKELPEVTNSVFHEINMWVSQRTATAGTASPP
Kind of test: Inhibition of human MAGL assessed as [3H]-2-OG hydrolysis preincubated for 30 mins before [3H]-2-OG addition measured after 10 mins by liquid scintillation counting. In short, it runs like this:
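[3H]-2-oleoylglycerol then added at 10 µM final. Stopped with methanol-chloroform (1:1), centrifuged 5 min at 700 g, aqueous-phase radioactivity read by liquid scintillation, no-enzyme blank subtracted. Means of three independent experiments in duplicate.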

In test [1] the target is T2, Fatty-acid amide hydrolase 1 (Homo sapiens, UniProt O00519).
T2 sequence (O00519 whole entry): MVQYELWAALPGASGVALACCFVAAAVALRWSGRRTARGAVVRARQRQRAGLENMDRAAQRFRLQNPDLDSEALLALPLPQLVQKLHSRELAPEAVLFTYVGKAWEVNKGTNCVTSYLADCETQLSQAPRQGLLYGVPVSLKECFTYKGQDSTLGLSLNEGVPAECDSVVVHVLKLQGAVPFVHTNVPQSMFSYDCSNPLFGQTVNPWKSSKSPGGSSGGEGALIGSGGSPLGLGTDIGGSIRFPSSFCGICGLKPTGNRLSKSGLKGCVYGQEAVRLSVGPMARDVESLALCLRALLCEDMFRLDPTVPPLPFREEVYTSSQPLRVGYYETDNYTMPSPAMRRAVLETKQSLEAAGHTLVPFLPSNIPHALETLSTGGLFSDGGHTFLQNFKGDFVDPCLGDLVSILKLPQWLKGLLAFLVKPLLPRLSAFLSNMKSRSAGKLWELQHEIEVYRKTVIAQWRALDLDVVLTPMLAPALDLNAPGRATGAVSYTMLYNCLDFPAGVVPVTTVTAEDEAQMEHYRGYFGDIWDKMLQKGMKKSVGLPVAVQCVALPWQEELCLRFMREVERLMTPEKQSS
As to the kind of experiment: Inhibition of human recombinant FAAH assessed as [3H]-AEA hydrolysis preincubated for 30 mins […] measured after 10 mins by liquid scintillation counting. A digest of the protocol:
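Human FAAH fused to maltose-binding protein, preincubated 30 min at 22 °C with inhibitor at various concentrations (Tris 10 mM, EDTA 1 mM, pH 8.0, inhibitor in DMSO). [3H]-anandamide (50,000 dpm) added, 10 min at 37 °C. Stopped with cold methanol/chloroform (1:1), aqueous-phase radioactivity by scintillation, blank subtracted, percent of control fitted as dose-response. Three independent experiments in duplicate.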

`O=C(N1CCN(c2ccccc2)CC1)n1nnc2ccccc21`: in the test filed under Homo sapiens, the Ratio IC50 amounted to 0.5. The pIC50 (in general, −log10 of the IC50, conventionally taken in molar units) was 7.68 on Monoglyceride lipase and 7.96 in test [1].
For `O=C(NC1CCCCC1)c1cccc(CN2CCN(C(=O)n3nnc4ccccc43)CC2)c1`, the Ratio IC50 in the test listed under Homo sapiens was found to be 3.4. Besides, the pIC50 at Monoglyceride lipase is 7.89; in test [1] it was 7.36.
For `O=C(N1CCN(c2ccccc2F)CC1)n1nnc2ccccc21`, the Ratio IC50 in the test listed under Homo sapiens is 0.44. Moreover, the figures for the pIC50 (at Monoglyceride lipase; in test [1]) were 7.52 and 7.89, respectively.
With `O=C(N1CCN(Cc2cccc(Cl)c2)CC1)n1nnc2ccccc21`, the Ratio IC50 in the test filed under Homo sapiens stood at 4.5. The pIC50 on Monoglyceride lipase was 8.70; in test [1] it was 8.05.
On the same counts, the results for `O=C(N1CCN(Cc2ccc(-c3ccccc3)cc2)CC1)n1nnc2ccccc21` are 0.3, 7.21 and 7.74.
On the same counts, the results for `O=C(N1CCN(Cc2ccccc2-c2ccccc2)CC1)n1nnc2ccccc21` are 1, 7.48 and 7.49.
The matching figures for `O=C(N1CCN(Cc2cccc([N+](=O)[O-])c2)CC1)n1nnc2ccccc21`: 5.4, 8.10 and 7.37.
For `Cc1ccccc1N1CCN(C(=O)n2nnc3ccccc32)CC1`, the Ratio IC50 in the test listed under Homo sapiens was 0.04. Also, the pIC50 on Monoglyceride lipase was 7.15; in test [1], 8.52.
Consider `O=C(Nc1ccccc1)c1cc(N2CCN(C(=O)n3nnc4ccccc43)CC2)ccc1[N+](=O)[O-]`, for which the Ratio IC50 in the test listed under Homo sapiens was 19. For the same molecule, the values for the negative logarithm of the IC50 (pIC50) (at Monoglyceride lipase; in test [1]) were 7.72 and 6.44, respectively.
The matching figures for `O=C(N1CCN(Cc2cccc3ccccc23)CC1)n1nnc2ccccc21`: 4, 8.52 and 7.89.
With `O=C(N1CCN(Cc2ccc3ccccc3c2)CC1)n1nnc2ccccc21`, the Ratio IC50 in the test filed under Homo sapiens is 1.3. The negative-log IC50 (pIC50) on Monoglyceride lipase is 8.05; in test [1], 7.92.
The matching figures for `CN(C)C(=O)c1cccc(CN2CCN(C(=O)n3nnc4ccccc43)CC2)c1`: 2.7, 6.99 and 6.56.
As to `O=C(NC1CCCCC1)c1cc(N2CCN(C(=O)n3nnc4ccccc43)CC2)ccc1[N+](=O)[O-]`, the Ratio IC50 in the test filed under Homo sapiens amounted to 12. The negative-log IC50 (pIC50) at Monoglyceride lipase is 7.39; in test [1] it was 6.31.
The matching figures for `O=C(N1CCN(Cc2ccc([N+](=O)[O-])cc2)CC1)n1nnc2ccccc21`: 7.6, 7.92 and 7.05.
The matching figures for `O=C(N1CCN(Cc2ccc(F)cc2)CC1)n1nnc2ccccc21`: 1.5, 8.00 and 7.82.
Regarding `O=C(N1CCC(Cc2ccccc2)CC1)n1nnc2ccccc21`, in the test listed under Homo sapiens, the Ratio IC50 stood at 0.7. In addition, the results for the pIC50 (at Monoglyceride lipase; in test [1]) were 8.52 and 8.70, respectively.
With `O=C(c1cccc(CN2CCN(C(=O)n3nnc4ccccc43)CC2)c1)N1CCCCC1`, in the test listed under Homo sapiens, the Ratio IC50 amounted to 1.6. Moreover, the pIC50 on Monoglyceride lipase was 7.44; in test [1], 7.24.
On the same counts, the results for `O=C(c1cc(N2CCN(C(=O)n3nnc4ccccc43)CC2)ccc1[N+](=O)[O-])N1CCCCC1` are 60, 7.42 and 5.64.
The matching figures for `O=C(c1ccc(N2CCN(C(=O)n3nnc4ccccc43)CC2)c([N+](=O)[O-])c1)N1CCOCC1`: 2, 6.02 and 5.71.
In the case of `O=C(N1CCN(Cc2ccc(Br)cc2)CC1)n1nnc2ccccc21`, in the test listed under Homo sapiens, the Ratio IC50 came to 2.5. Moreover, the figures for the pIC50 (on Monoglyceride lipase; in test [1]) were 8.05 and 7.66, respectively.
Consider `O=C(N1CCN(c2ccc([N+](=O)[O-])cc2)CC1)n1nnc2ccccc21`, for which the Ratio IC50 in the test filed under Homo sapiens turned out to be 1.7. Besides, the results for the pIC50 (at Monoglyceride lipase; in test [1]) were 7.70 and 7.47, respectively.
Consider `O=C(NCCc1ccc(O)c(O)c1)n1nnc2ccccc21`, for which the pIC50 on Monoglyceride lipase was 4.98.
